High-throughput results as filed in PubChem BioAssay.
rRNA inh HTS: selective bacterial rRNA inhibition in E. coli | GFP signal change (wild-type ribosome), % (test concentration not listed) | AID 720706 | 1.6% of 350,000 active | E. coli WT GFP vs humanized-ribosome RFP mutants, fluorescence, 24 h; stronger effect = lower value; DMSO median 0, no signal -100;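 active = significant combined selectivity score with lowered wild-type GFP, culture density cut under 30%, mutant RFP and density less affected; inactive = any of these conditions unmet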
Cneo AK release: causes C. neoformans cell lysis. adenylate kinase release luminescence, 4 h; normalised: neutral wells 0, clomiphene wells 100. lysis activity, % at 15 µM. AID 651654. 0.2% of 360,000 active;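 active = mean lysis activity across replicates of at least 80%, whatever share of replicates individually reach that level; inactive = mean lysis activity below 80%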
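Material: C. neoformans cells; Schedule: 4 h static compound exposure, 37 °C, read 1 h post-reagent; Measured by: adenylate kinase release luminescence; Read-out: signal increase indicating cell lysis; Controls: Clomiphene as positive lysis control.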
HIV Env fusion: HIV envelope-mediated fusion inhibition; HeLa-JRFL Env/CEM21 cell fusion, luciferase; inhibition, % at 12.3 µM; 1.1% of 360,000 active;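 active = mean replicate inhibition score of at least 50 and every replicate individually at or above 50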
miR122 inh: miR-122 inhibition in Huh7 cells; Huh7 miR-122 Renilla luciferase sensor, 48 h; neutral wells = 0, positive control = 100; activation (reporter increase), % at 12.5 µM; 0.3% of 340,000 active; AID 602342;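 active = mean replicate activation score at least 90 and every replicate individually at or above 90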;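 also: higher luciferase means less miR-122 activity so hits act as miR-122 inhibitors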
F508del corr: correctors of CFTR F508del function in bronchial epithelial cells | CFBE cells, YFP halide quenching; stimulated with forskolin plus potentiator P3; % fluorescence drop versus neutral controls | activity (quench increase), % at 7.58 µM | 0.36% of 350,000 active | AID 720511;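 active = mean added fluorescence quench of at least 8% versus neutral control, with both replicates also reaching 8%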;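 also: cells transiently co-express mutant CFTR-F508del with the halide-sensitive YFP; corrector assay measuring rescue of mutant channel to the surface after 24 h compound exposure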
INS-1E GSIS act: GLuc luminescence reporter in INS-1E cells, primary screen for activators of glucose-dependent secretion of insulin | activation, % at 16.6 µM | INS-1E GLuc reporter insulin secretion, 2-3 h | 0.61% of 370,000 active | AID 743287;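 active = lowest replicate activation of at least 40%, so every replicate reaches that level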
Each line names hits and unclear results; the compound was inactive in the other large screens; ! = not confirmed by another sample; [ ] = another dose, or the depositor's remark. In the library only some 3.1% were active in any assay of this set; here they are far more common.

O=C(C[C@H]1C[C@H]2c3cc(NC(=O)C4CCC4)ccc3O[C@H]2[C@@H](CO)O1)NCc1cccc(F)c1	Cneo AK release 93.5
C/C(=N\NC(=O)COc1ccccc1-c1ccccc1)c1ccccn1	rRNA inh HTS -49
COc1ccc(C2CC(c3cccs3)=NN2C(=O)CN2CCCCC2)cc1 (centres undefined)	none (no result: Cneo AK release)
COc1ccc(CN2CCNC(=O)C2CC(=O)NC2CCCC2)c(C)c1C (centres undefined)	none
CCCN(CCC)C(=O)CSc1nc2ccccc2c(=O)n1C1CCCC1	HIV Env fusion 65 (no result: rRNA inh HTS, F508del corr, INS-1E GSIS act)
N#C/C(=C/c1ccc(-c2ccc(S(N)(=O)=O)cc2)o1)C(=O)Nc1ccccc1	INS-1E GSIS act 116 (no result: rRNA inh HTS, F508del corr)
Cn1c(=O)c2c(nc(SCC(=O)NCc3ccc4c(c3)OCO4)n2Cc2ccc(F)cc2)n(C)c1=O	HIV Env fusion 137 (no result: rRNA inh HTS, F508del corr, INS-1E GSIS act)
COc1cc(CN2[C@@H]3CNC[C@H]2C3c2ccc(/C=C/c3ccccc3)cc2)cc(OC)c1 (some centres undefined)	INS-1E GSIS act 49! (no result: Cneo AK release, HIV Env fusion, miR122 inh)
COC(=O)CN1C(c2cccc(Cl)c2)=Nc2ccc(Cl)cc2C1c1ccccc1 (centres undefined)	HIV Env fusion 56 (no result: rRNA inh HTS, Cneo AK release, miR122 inh, F508del corr, INS-1E GSIS act)
CCOC(=O)Nc1nc(-c2ccccc2)c(C(=O)c2ccc(Cl)cc2)s1	miR122 inh 110 (no result: rRNA inh HTS, HIV Env fusion, F508del corr, INS-1E GSIS act)
CCNC(=O)C[C@H]1CC[C@@H]2[C@@H](COc3ccc(NC(=O)Cc4cccs4)cc3C(=O)N2C)O1	HIV Env fusion 65[16.7 µM]
CO[C@@H](CN(C)C(=O)c1cnccn1)[C@@H](C)CN([C@@H](C)CO)S(=O)(=O)c1ccc(C)cc1	none (no result: HIV Env fusion, miR122 inh)
COc1cc(OC)c2c(c1)OC(=O)CC2c1ccc2c(c1)OCO2 (centres undefined)	rRNA inh HTS -28
CCOc1ncccc1C(=O)NNC(=O)c1ccccc1-n1cccc1	INS-1E GSIS act 54.1 (no result: miR122 inh)
CC(=O)[C@H]1CC[C@H]2[C@@H]3CCC4=CC(=O)CC[C@]4(C)[C@H]3CC[C@]12C	none (no result: INS-1E GSIS act)
C[C@H]1CN([C@@H](C)CO)C(=O)c2cc(C#CCc3ccccc3)cnc2O[C@@H]1CN(C)CC1CCCC1	none (no result: HIV Env fusion)
Cc1ccc(S(=O)(=O)N(C)C[C@H]2Oc3ccc(NS(C)(=O)=O)cc3C(=O)N([C@H](C)CO)C[C@H]2C)cc1	none
COc1ccccc1CNC(=O)c1ccc2nc3[nH]c4ccccc4c3nc2c1	none (no result: HIV Env fusion)
CCCCN1C(=O)CC(C(=O)OCC)=C1C	F508del corr 11 (no result: miR122 inh)
O=C(c1cccnc1)N(Cc1ccccc1)c1ccccc1	INS-1E GSIS act 117 (no result: HIV Env fusion)
CCOc1ncccc1C(=O)Nc1ccc(F)cc1	none
C=CCOc1ccc2c(c1)CCC1C2CCC2(C)C(O)C(O)CC12 (centres undefined)	INS-1E GSIS act 47 (no result: HIV Env fusion)
C[C@H](CO)N1C[C@H](C)[C@@H](CN(C)Cc2ccc(C(=O)Nc3ccccc3N)cc2)OCCCC[C@H](C)Oc2ccc(N(C)C)cc2C1=O	none (no result: Cneo AK release, HIV Env fusion, miR122 inh, F508del corr)
C[C@@H]1CN([C@@H](C)CO)C(=O)c2cccc(NC(=O)C3CC3)c2O[C@@H]1CN(C)C(=O)NC1CCCCC1	none
COCc1cn(CC[C@H]2CC[C@H](NC(=O)Nc3ccc(OC)cc3)[C@H](CO)O2)nn1	none (no result: miR122 inh)
COC(=O)C1CCN(C2=C(NS(=O)(=O)c3ccc(Cl)cc3)C(=O)c3ccccc3C2=O)CC1	none
O=C(NCc1ccccc1)C1C(=O)Nc2ccccc2C(=O)N1Cc1ccccc1 (centres undefined)	none (no result: Cneo AK release, miR122 inh)
C[C@H](CO)N1C[C@H](C)[C@H](CN(C)CC2CCOCC2)Oc2ncc(-c3cccc(F)c3)cc2C1=O	none
COCCNC(=O)C[C@H]1C[C@H]2c3cc(NS(=O)(=O)c4ccc(F)cc4)ccc3O[C@H]2[C@@H](CO)O1	none
Cc1ccc(S(=O)(=O)CNC(=S)c2ccc3ccccc3c2)cc1	rRNA inh HTS -24 (no result: HIV Env fusion)
O=C(C[C@H]1C/C=C/CC[C@H](Cc2ccc(F)cc2)C(=O)O[C@H](c2ccccc2)CNC1=O)NCCO	HIV Env fusion inconclusive (no result: miR122 inh)
COc1ccc(OCC2CNC(=O)O2)cc1 (centres undefined)	none (no result: Cneo AK release, miR122 inh, F508del corr)
C[C@@H]1ON(C)[C@H]2C[C@H]3c4[nH]c5cccc(Br)c5c4CCN3C(=O)[C@@H]12	INS-1E GSIS act 125 (no result: Cneo AK release, miR122 inh)
CCO[C@@H]1OC(C(=O)NCc2ccccc2)=C[C@H](c2ccccc2)[C@H]1CCCO	none
Cc1cccc(C)c1NC(=O)COC(=O)c1cc(S(=O)(=O)Nc2ccc(Cl)cc2)ccc1O	none (no result: rRNA inh HTS, HIV Env fusion, INS-1E GSIS act)
CCOc1ccc2[nH]c3c(N4CCN(C(=O)c5ccco5)CC4)ncnc3c2c1	rRNA inh HTS -36.0
COc1ccccc1OCc1ccc(C(=O)Nc2cc(OC)c(OC)c(OC)c2)o1	rRNA inh HTS -22
O=C(CN1C(=O)NC(Cc2c[nH]c3ccccc23)C1=O)NCCc1ccccc1 (centres undefined)	INS-1E GSIS act 103.4 (no result: miR122 inh)
Cc1ccccc1N(C(=O)Cc1c[nH]c2ccccc12)C(C(=O)NC1CCCCC1)c1ccco1 (centres undefined)	none (no result: rRNA inh HTS, F508del corr)
COc1ccc(S(=O)(=O)N(C)C[C@@H]2OCCCC[C@H](C)Oc3ccc(NC(=O)Nc4ccc(C(F)(F)F)cc4)cc3C(=O)N([C@H](C)CO)C[C@@H]2C)cc1	none
CC(=O)Nc1ccc(NC(=O)CN(c2ccc([N+](=O)[O-])cc2)S(=O)(=O)c2ccccc2)cc1	none
CCOc1ccc2nc(NC(=O)CS(=O)(=O)c3ccc(C)cc3)sc2c1	rRNA inh HTS -26 (no result: F508del corr)
Cc1ccc(S(=O)(=O)N(C)C[C@@H]2Oc3ccc(NC(=O)Nc4ccc(C(F)(F)F)cc4)cc3CC(=O)N([C@@H](C)CO)C[C@@H]2C)cc1	miR122 inh inconclusive
COc1ccc(-n2nnnc2-c2cnc(N3CCCC3)nc2C(F)(F)F)cc1	HIV Env fusion 72 (no result: rRNA inh HTS, F508del corr, INS-1E GSIS act)
CC(C)CC#Cc1cnc2c(c1)C(=O)N([C@H](C)CO)C[C@H](C)[C@H](CN(C)Cc1ccc3c(c1)OCO3)O2	none
COc1ccc(S(=O)(=O)N2CCC3(CC2)OCCN3S(=O)(=O)c2cccs2)cc1	none (no result: HIV Env fusion)
CC(NC(=O)C(=O)N1CCOCC1)C(c1cccs1)N1CCN(c2ccccc2)CC1 (centres undefined)	none
COc1ccc(Nc2nc(-c3cccs3)cs2)c(OC)c1	none (no result: rRNA inh HTS, F508del corr, INS-1E GSIS act)
CC1CCN(C(=O)CN(c2ccc3c(c2)OCCO3)S(=O)(=O)c2ccccc2)CC1	miR122 inh 104
Cc1ccc(S(=O)(=O)N(C)C[C@@H]2Oc3ccc(NC(=O)Nc4ccc5c(c4)OCO5)cc3CC(=O)N([C@@H](C)CO)C[C@@H]2C)cc1	miR122 inh 113[16.7 µM]
Cc1ccc(Cl)cc1N1CCN(S(=O)(=O)c2ccc3[nH]c(=O)c(=O)[nH]c3c2)CC1	rRNA inh HTS -29
COc1ccccc1Oc1ccc(S(=O)(=O)NCc2ccccn2)cc1	HIV Env fusion 76 (no result: rRNA inh HTS, Cneo AK release, miR122 inh, F508del corr)
N#CC1=C(N)NC(SCC(=O)Nc2ccccc2)=C(C#N)C12CCCCC2	HIV Env fusion 113 (no result: rRNA inh HTS, F508del corr, INS-1E GSIS act)
